This passage reports Activity and Selectivity ratio results from ChEMBL document CHEMBL1152541, “Staurosporine tethered peptide ligands that target cAMP-dependent protein kinase (PKA): optimization and selectivity profiling” (Bioorg Med Chem, 2009).

The target in test [1] is Cyclin-dependent kinase 2 (Homo sapiens) (UniProt P24941). The test is described as follows: Binding affinity to human CDK2 at 500 nM by cell-based competition binding assay relative to control in presence of DTT. In a few lines:
(§1)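 Kinase binding profiling ran on a commercial (Ambit) competitive binding screen against a panel of 90 kinases. The screen used reducing conditions with 7.5 mM DTT. To withstand the DTT, the bivalent ligand was tested as its amide isostere, with the disulfide replaced. A staurosporine derivative carrying a 3 β-alanine linker was run as the reference compound.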

Test [2] concerns the target Platelet-derived growth factor receptor alpha (Homo sapiens) (UniProt P16234). As to the kind of experiment: Binding affinity to human PDGFRalpha at 500 nM by cell-based competition binding assay relative to control in presence of DTT.
In test [3] the target is T1, Serine/threonine-protein kinase DCLK1 (Homo sapiens) (UniProt O15075).
T1 sequence (whole entry): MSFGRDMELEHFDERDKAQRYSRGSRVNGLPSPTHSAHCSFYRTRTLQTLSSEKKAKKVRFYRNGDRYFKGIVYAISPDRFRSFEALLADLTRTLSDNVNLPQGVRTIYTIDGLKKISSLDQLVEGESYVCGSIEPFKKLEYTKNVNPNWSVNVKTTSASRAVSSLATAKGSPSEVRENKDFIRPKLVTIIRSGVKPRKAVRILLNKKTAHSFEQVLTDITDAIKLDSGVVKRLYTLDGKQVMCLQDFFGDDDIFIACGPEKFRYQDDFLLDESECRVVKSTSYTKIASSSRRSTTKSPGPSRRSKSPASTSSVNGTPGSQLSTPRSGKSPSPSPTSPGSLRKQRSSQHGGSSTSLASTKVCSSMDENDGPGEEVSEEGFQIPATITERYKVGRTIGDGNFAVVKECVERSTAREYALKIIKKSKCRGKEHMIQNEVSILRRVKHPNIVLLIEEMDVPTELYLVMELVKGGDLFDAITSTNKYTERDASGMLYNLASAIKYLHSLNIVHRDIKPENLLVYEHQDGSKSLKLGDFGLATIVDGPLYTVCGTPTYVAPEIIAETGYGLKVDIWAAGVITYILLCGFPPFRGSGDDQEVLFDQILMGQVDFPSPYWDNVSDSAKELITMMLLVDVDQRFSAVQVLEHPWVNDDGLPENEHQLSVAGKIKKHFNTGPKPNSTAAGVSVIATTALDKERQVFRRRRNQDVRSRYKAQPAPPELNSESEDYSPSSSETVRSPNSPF
As to the kind of experiment: Binding affinity to human DCAMKL1 at 500 nM by cell-based competition binding assay relative to control in presence of DTT. In a few lines:
(§2)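 Commercial (Ambit) competitive kinase-binding panel of 90 kinases measured the binding profile. Run under reducing conditions of 7.5 mM DTT. Binding is expressed relative to control.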

Test [4] addresses T2, Tyrosine-protein kinase ZAP-70 (Homo sapiens) (UniProt P43403).
T2 sequence (whole entry): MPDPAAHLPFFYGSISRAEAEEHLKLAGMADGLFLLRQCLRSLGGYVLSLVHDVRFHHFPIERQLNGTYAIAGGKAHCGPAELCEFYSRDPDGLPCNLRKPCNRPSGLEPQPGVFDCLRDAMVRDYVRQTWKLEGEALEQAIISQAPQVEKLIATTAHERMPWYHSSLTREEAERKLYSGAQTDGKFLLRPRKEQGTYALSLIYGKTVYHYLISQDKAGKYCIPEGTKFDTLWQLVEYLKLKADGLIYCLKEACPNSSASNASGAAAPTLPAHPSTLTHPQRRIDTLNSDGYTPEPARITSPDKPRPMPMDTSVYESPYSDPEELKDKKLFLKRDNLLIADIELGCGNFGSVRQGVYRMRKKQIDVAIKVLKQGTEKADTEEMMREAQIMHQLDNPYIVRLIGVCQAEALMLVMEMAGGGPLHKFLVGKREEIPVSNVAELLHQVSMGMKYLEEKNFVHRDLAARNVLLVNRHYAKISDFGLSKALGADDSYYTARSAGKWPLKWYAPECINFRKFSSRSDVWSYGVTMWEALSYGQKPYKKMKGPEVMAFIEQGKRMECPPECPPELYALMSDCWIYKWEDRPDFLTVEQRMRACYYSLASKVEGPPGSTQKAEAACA
As to the kind of experiment: Ratio of staurosporine to compound binding affinity to human ZAP70 in presence of DTT.

The target of test [5] is Cyclin-dependent kinase 7 (Homo sapiens) (UniProt P50613). The test is described as follows: Binding affinity to human CDK7 at 500 nM by cell-based competition binding assay relative to control in presence of DTT. The method, boiled down: as §2
Sequence of Cyclin-dependent kinase 7 (Homo sapiens) (P50613 whole entry): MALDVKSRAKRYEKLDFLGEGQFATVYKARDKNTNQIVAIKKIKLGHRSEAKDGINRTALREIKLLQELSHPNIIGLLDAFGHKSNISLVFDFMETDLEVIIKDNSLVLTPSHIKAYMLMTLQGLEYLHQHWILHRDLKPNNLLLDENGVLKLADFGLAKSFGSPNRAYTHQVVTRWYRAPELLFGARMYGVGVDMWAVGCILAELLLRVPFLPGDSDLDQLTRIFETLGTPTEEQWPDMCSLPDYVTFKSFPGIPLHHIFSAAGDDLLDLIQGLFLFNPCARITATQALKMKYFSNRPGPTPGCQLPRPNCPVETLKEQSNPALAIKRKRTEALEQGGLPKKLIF
In test [6] the target is T3, Activin receptor type-1B (Homo sapiens) (UniProt P36896).
T3 sequence (whole entry): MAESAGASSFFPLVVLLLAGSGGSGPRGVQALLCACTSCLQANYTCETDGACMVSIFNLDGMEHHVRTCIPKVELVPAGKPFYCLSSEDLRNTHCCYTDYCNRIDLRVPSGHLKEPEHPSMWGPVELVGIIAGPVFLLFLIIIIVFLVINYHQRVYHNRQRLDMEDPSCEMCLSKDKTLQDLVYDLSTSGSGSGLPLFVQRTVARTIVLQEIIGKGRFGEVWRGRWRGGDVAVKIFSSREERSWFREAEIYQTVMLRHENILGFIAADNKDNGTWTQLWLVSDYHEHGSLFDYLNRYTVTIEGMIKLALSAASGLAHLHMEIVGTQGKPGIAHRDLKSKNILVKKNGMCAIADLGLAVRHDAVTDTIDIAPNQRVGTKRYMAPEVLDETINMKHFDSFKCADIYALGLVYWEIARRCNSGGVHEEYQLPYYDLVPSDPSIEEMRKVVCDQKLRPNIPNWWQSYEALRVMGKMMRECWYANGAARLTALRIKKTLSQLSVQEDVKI
As to the kind of experiment: Binding affinity to human ACVR1B at 500 nM by cell-based competition binding assay relative to control in presence of DTT. The method, boiled down: as §1

Test [7] addresses Serine/threonine-protein kinase PAK 1 (Homo sapiens) (UniProt Q13153). As to the kind of experiment: Binding affinity to human PAK1 at 200 nM by cell-based competition binding assay relative to control in presence of DTT.
The target in test [8] is Serine/threonine-protein kinase pim-3 (Homo sapiens) (UniProt Q86V86). The test is described as follows: Binding affinity to human PIM3 at 200 nM by cell-based competition binding assay relative to control in presence of DTT.
In test [9] the target is Angiopoietin-1 receptor (Homo sapiens) (UniProt Q02763). As to the kind of experiment: Binding affinity to human TIE2 at 200 nM by cell-based competition binding assay relative to control in presence of DTT.
Sequence of Angiopoietin-1 receptor (Homo sapiens) (Q02763 whole entry, the tested form may be a part): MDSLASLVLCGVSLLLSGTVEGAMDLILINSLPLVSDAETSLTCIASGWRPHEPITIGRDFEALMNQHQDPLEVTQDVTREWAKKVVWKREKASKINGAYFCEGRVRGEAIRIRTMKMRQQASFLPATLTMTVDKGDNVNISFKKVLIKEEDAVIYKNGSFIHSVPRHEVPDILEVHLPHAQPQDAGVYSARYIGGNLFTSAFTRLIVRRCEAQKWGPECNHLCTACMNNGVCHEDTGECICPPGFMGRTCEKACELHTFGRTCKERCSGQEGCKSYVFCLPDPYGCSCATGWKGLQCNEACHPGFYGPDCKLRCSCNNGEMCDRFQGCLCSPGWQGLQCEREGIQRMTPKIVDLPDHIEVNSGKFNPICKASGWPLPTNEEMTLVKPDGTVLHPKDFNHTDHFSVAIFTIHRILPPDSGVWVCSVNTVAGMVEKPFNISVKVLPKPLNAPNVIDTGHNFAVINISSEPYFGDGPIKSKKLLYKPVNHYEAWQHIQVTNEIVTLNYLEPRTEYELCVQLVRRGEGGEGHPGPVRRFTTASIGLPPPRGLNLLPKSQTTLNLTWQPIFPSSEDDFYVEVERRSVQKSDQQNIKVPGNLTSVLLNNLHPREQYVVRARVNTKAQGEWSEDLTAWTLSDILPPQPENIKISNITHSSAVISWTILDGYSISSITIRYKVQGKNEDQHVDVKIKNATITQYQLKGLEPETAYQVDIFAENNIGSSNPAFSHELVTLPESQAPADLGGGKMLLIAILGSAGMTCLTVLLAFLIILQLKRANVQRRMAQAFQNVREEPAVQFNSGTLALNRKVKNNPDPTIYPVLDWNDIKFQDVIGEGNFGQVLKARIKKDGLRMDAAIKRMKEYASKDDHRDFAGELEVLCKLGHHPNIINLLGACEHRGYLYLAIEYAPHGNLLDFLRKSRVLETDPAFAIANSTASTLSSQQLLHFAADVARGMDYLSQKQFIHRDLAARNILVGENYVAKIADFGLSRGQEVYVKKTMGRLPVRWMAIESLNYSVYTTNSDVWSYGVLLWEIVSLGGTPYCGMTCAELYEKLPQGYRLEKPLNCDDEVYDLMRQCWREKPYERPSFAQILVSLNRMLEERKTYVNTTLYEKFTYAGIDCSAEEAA
For test [10], the target named is Phosphatidylinositol 4-phosphate 3-kinase C2 domain-containing subunit beta (Homo sapiens) (UniProt O00750). The test is described as follows: Binding affinity to human PIK3C2beta at 50 nM by cell-based competition binding assay relative to control in presence of DTT.
Sequence of Phosphatidylinositol 4-phosphate 3-kinase C2 domain-containing subunit beta (Homo sapiens) (O00750 whole entry, the tested form may be a part): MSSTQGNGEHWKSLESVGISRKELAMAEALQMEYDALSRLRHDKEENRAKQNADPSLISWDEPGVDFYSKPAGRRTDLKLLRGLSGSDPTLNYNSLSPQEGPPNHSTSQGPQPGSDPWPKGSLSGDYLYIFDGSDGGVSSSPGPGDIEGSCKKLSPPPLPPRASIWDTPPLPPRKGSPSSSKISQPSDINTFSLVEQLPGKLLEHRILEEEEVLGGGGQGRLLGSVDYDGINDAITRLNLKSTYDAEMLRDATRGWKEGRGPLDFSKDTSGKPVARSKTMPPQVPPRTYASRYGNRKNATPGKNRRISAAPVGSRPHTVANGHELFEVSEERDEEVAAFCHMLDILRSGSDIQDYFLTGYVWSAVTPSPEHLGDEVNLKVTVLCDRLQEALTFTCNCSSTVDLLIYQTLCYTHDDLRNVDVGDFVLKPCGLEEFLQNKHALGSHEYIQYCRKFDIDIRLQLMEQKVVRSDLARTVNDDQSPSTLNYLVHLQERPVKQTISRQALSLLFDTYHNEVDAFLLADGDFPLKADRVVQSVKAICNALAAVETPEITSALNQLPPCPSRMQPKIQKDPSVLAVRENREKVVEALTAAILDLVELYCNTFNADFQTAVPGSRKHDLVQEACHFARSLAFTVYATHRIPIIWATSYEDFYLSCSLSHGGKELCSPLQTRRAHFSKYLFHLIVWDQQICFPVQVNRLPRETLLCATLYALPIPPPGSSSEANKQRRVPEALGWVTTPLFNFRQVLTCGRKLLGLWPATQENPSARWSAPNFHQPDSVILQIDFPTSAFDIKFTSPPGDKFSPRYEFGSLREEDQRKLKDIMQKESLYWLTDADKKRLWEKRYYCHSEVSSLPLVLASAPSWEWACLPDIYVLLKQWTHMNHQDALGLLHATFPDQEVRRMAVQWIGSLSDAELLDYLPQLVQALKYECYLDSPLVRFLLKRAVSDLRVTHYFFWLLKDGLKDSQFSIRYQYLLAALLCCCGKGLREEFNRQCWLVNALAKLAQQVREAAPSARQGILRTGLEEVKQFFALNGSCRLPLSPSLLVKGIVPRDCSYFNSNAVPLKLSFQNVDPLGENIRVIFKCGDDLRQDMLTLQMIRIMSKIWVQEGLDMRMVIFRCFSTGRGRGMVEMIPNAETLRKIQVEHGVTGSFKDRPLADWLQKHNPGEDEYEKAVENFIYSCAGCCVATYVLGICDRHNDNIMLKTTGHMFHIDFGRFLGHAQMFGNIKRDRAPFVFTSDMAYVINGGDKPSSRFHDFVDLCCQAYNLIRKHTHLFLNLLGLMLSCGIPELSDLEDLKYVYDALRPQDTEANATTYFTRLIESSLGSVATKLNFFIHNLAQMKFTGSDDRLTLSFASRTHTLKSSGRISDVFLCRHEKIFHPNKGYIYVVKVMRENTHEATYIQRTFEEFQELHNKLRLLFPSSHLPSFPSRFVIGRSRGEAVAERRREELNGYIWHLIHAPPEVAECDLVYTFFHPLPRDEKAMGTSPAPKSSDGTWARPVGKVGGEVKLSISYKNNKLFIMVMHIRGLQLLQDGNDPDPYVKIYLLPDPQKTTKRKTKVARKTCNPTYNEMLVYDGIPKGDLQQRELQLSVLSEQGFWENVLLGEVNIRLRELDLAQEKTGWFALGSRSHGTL
Test [11] addresses Proto-oncogene tyrosine-protein kinase receptor Ret (Homo sapiens) (UniProt P07949). The test is described as follows: Binding affinity to human RET at 50 nM by cell-based competition binding assay relative to control in presence of DTT.

*1 amine or outer side, *2 acyl side, *3 side chain or, on linkers, in order; H or OH if unused. Where a SMILES comes first, the peptide text is derived from it. Bridges are numbered along the chain shown (N, C = ends). [ ]: non-standard residue; d: D form. The star is where a group is joined. Staurosporine = CO[C@@H]1[C@H](N(C)*)C[C@H]2O[C@]1(C)n1c3ccccc3c3c4c(c5c6ccccc6n2c5c31)C(=O)NC4; Suc = O=C(CCC(=O)[*:2])[*:1]; Dap = NC[C@H](N)C(=O)O; βAla = NCCC(=O)O

Sequence of Platelet-derived growth factor receptor alpha (Homo sapiens) (P16234 whole entry): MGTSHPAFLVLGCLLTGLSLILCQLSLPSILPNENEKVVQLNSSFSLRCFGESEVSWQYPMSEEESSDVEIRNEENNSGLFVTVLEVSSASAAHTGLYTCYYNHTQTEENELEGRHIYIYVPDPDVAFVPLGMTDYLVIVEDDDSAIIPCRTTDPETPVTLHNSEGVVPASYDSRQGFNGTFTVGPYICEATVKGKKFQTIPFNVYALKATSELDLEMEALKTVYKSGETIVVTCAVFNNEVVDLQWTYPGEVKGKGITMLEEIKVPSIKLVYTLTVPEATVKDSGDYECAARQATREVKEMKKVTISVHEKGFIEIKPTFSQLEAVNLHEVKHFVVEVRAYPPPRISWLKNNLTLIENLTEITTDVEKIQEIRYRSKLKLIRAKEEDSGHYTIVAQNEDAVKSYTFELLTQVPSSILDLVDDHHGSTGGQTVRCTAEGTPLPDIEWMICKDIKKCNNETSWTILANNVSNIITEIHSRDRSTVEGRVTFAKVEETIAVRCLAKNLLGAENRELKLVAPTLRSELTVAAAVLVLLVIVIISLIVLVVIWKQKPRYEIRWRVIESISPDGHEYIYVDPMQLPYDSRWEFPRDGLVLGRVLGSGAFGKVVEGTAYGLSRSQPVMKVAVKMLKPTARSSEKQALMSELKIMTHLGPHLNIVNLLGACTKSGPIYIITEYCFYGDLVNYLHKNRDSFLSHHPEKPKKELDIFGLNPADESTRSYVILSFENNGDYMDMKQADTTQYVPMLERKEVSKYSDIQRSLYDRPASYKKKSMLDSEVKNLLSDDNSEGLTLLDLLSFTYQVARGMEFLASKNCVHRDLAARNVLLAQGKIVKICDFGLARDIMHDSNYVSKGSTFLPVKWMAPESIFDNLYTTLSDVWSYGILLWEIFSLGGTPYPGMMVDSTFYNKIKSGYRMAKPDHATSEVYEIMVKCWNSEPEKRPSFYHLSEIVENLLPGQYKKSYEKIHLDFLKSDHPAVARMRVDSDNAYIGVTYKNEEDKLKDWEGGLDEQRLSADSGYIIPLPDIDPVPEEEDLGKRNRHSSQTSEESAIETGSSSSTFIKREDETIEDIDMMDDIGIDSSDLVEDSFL
Sequence of Serine/threonine-protein kinase PAK 1 (Homo sapiens) (Q13153 whole entry): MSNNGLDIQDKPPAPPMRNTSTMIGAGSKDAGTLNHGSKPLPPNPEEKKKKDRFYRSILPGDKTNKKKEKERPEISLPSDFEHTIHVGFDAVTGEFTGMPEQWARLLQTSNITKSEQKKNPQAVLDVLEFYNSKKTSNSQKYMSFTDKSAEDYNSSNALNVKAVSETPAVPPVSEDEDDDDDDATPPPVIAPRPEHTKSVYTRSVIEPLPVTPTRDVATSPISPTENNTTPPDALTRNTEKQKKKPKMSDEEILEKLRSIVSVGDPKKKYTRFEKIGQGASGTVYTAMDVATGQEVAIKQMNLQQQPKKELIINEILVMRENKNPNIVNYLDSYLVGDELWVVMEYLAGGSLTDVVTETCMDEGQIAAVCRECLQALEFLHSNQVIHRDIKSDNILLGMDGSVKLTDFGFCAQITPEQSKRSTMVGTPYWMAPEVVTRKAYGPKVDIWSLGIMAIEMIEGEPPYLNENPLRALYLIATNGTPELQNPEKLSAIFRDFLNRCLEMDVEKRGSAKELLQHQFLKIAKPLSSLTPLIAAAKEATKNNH

In the case of `CO[C@@H]1[C@H](N(C)C(=O)CCC(=O)NCCC(=O)NCCC(=O)NCCC(N)=O)C[C@H]2O[C@]1(C)n1c3ccccc3c3c4c(c5c6ccccc6n2c5c31)C(=O)NC4`, the Activity was 69% in [1]; 7% in [2]; 100% in test [3]; 100% in test [5]; 87% in [6]. Also, in [4], the Selectivity ratio was found to be 3.

For the compound `CO[C@@H]1[C@H](N(C)C(=O)CCC(=O)NCCC(=O)NCCC(=O)NCCC(=O)NCCC(=O)NCCC(=O)NCCC(=O)NCCC(=O)N[C@H]2CSSC[C@@H](C(=O)NCC(N)=O)NC(=O)CNC(=O)[C@H](Cc3ccccc3)NC(=O)[C@H](C(C)C)NC(=O)[C@H](CCCNC(=N)N)NC(=O)[C@H](Cc3ccccc3)NC(=O)[C@H](C(C)C)NC2=O)C[C@H]2O[C@]1(C)n1c3ccccc3c3c4c(c5c6ccccc6n2c5c31)C(=O)NC4` ({Staurosporine-Suc-βAla-βAla-βAla-βAla-βAla-βAla-βAla}-CVFRVFGCG-NH2; disulfide 1-8), the Activity was determined as 14% in test [7], 26% in test [8] and 65% in [9].

In the case of `CO[C@@H]1[C@H](N(C)C(=O)CCC(=O)NCCC(=O)NCCC(=O)NCCC(=O)NCCC(=O)NCCC(=O)NCCC(=O)NCCC(=O)N[C@H]2CNC(=O)C[C@@H](C(N)=O)NC(=O)CNC(=O)[C@H](Cc3ccccc3)NC(=O)[C@H](C(C)C)NC(=O)[C@H](CCCNC(=N)N)NC(=O)[C@H](Cc3ccccc3)NC(=O)[C@H](C(C)C)NC2=O)C[C@H]2O[C@]1(C)n1c3ccccc3c3c4c(c5c6ccccc6n2c5c31)C(=O)NC4` ({Staurosporine-Suc-βAla-βAla-βAla-βAla-βAla-βAla-βAla}-[Dap]VFRVFGD-NH2; lactam 1-8), the Activity was 100% in test [10] and 94% in test [11].
